Screens: PubChem, several laboratories
Beta apoptosis: beta cell apoptosis inhibition. INS-1E cytokine-induced death, ATP luminescence, 48 h; percent of positive-control rescue, neutral wells zero. protection from apoptosis, % (test concentration not listed). 0.8% of 300,000 active. AID 435005;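 active = Every replicate reaches about 75%, or at least half do and their mean reaches it too, limit read from the data; inconclusive = At least half of replicates reach the limit but their mean does not; inactive = Under half of replicates reach the limit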;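 note: 0% = cytokine-treated negative control wells and 100% = positive control rescue; higher means more ATP so stronger rescue from cytokine killing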
T cruzi repl: T. cruzi replication inhibition. T. cruzi beta-gal in NIH3T3, luminescence, 90 h. inhibition, % (concentration not given with the values). 1.4% of 300,000 active;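 active = mean inhibition across valid replicates above about 55%, limit read from the data; inconclusive = mean below that limit but half or more replicates reach it; inactive = mean below it, under half of replicates reach it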;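 note: signal also drops with host cell toxicity which is not excluded here; 0% = plate median of DMSO wells and 100% = zero luminescence signal; higher percent means less beta-gal luminescence so fewer parasites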
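Assay system: NIH/3T3 fibroblasts plus reporter T. cruzi. Amount: NIH/3T3 cells, 5,000 per well. Buffer or medium: DMEM, 2% fetal bovine serum. Doses: compound pinned at 50 nL/well, DMSO. Schedule: ≥90 h infection period, 3 h prior cell attachment. Signal: luminescent β-galactosidase signal after 60 min lysis. Read-out: parasite load inhibition, %.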
CSC inhib: cancer stem cell inhibition. cancer stem cell-like cells viability, luminescence. inhibition, % at 7.5 µM. 1.1% of 300,000 active; in the data active = inhibition above about 75%; inconclusive = no clear call, values can overlap the other calls; tested in HMLE shEcad cells
Bfl-1 A1 inh: inhibitors of the anti-apoptotic protein A1, read as caspase activation; MEF A1-2A-BIM cells, Caspase-Glo 3/7 luminescence, 3 h; percent of clofoctol response, vehicle zero; caspase activation, % (no concentration beside the values); 0.066% of 330,000 active; AID 2462;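 active = over half of replicate activation scores above 10%, or exactly half above 10 with the replicate mean above 10; inconclusive = replicate mean below 10 yet half the replicates above 10; inactive = over half of replicates below 10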
Calb FLC: affects C. albicans growth with fluconazole | C. albicans CaCi-2 (fluconazole-resistant clinical isolate) + fluconazole, Alamar Blue growth, 48 h | growth inhibition, % (test concentration not listed) | 0.57% of 300,000 active;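 active = growth inhibition above about 58% in most replicates, limit read from the data, passing the limit was not always enough; inconclusive = exactly half the replicates above a set limit; inactive = most replicates below a set limit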;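 note: all wells also contain fluconazole at 8 µg/ml as a sub-toxic cotreatment; 0% = median of DMSO wells and 100% = median of geldanamycin control wells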
TAG inh: reduces triacylglycerol accumulation in H9c2 cells | Nile Red lipid (TAG) fluorescence; cells loaded with 200 µM oleic acid | inhibition, % at 12.5 µM | 0.66% of 230,000 active | AID 651582;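 active = pattern-corrected inhibition of lipid staining of at least 50% with the nuclear-stain viability signal not falling by more than 50%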;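 note: 0% = DMSO wells and 100% = triacsin C control wells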
Numbers without * were called inactive; ? = inconclusive; . = not tested or not shown. The list is not random: actives were taken first. Their share in the collection is about 3.1%.

SMILES	Beta apoptosis	T cruzi repl	CSC inhib	Bfl-1 A1 inh	Calb FLC	TAG inh
Cc1ccc2c(C)c(C(=O)NCCN3CCOC3=O)oc2c1C	-7	-4	-16	0	4	-4
CCCSc1nnc(CSc2nc3ccccc3s2)n1-c1ccccc1	44	53	86*	0	-10	.
COc1cc(/C=C2/SC(=S)N(Cc3ccccc3)C2=O)cc(Cl)c1O	38	1	117*	0	-7	.
CSCCC(NC(=O)COc1ccccc1)C(=O)N1CCCC(C)C1 (stereo unspecified)	-13	11	-4	0	-2	.
COc1ccc(CCNCC(O)COc2cccc(C(C)=O)c2)cc1OC (stereo unspecified)	.	56*	.	1	6	.
COc1ccc(-c2sc3ccccc3c2-c2ccc(OCCN3CCCCC3)cc2)cc1	103*	.	139*	1	.	47
Cc1scc(C(=O)N/N=C/c2ccco2)c1C	-2	-13	-4	-4	-8	0
COc1cccc(CN(CC(=O)NC2CCCC2)C(=O)c2csnn2)c1	-1	4	-9	?	-8	.
c1ccc2c(c1)Cc1ccccc1O2	-2	.	-3	-1	.	-10
CN1/C(=C\C(=O)c2cccs2)Sc2ccccc21	-21	14	-7	-5	4	10
COc1ccc(NC(=S)NC(NC(=O)c2cccc(Cl)c2)C(Cl)(Cl)Cl)c([N+](=O)[O-])c1 (stereo unspecified)	.	73*	.	.	6	.
CNc1nc(Cl)c(SC)c(NCc2cccc(OC)c2)n1	5	10	-9	0	24	.
CCOC(=O)N1CCC(N2CCCC(C(=O)c3cc(F)ccc3OC)C2)CC1 (stereo unspecified)	8	59*	5	0	-13	-5
CCn1cc(CN2CCC(n3nccc3NC(=O)c3ccccc3OC)CC2)cn1	-1	33	-8	3	4	.
c1ccc(-c2csc(Nc3cccnc3)n2)cc1	-3	19	-11	-2	18	4
N#C/C(=C\c1cccc2ccccc12)c1nn(-c2ccccc2)c(N)c1C#N	36	39	30	0	2	.
O=C(NC1CCCCCC1)c1ccc[nH]c1=S	-4	58*	3	1	-7	4
CC(C)(C)N1CSC(=S)N(Cc2ccccc2)C1	0	-12	11	1	-15	-9
COc1ccc(-c2c([C@H]3[C@H]4C=CC[C@@H](C)[C@@H]4C(=O)N3Cc3ccccc3)ccc3ccccc23)cc1	107*	30	46	-1	20	-13
COc1ccc(-c2noc(CN(C)Cc3ccccc3)n2)c(OC)c1OC	.	19	.	0	-9	.
Cc1nn(S(=O)(=O)c2ccc(Cl)cc2)c(C)c1Sc1ccc([N+](=O)[O-])cc1	86*	62*	7	0	15	.
CCCCC1(C(=O)OC)NC(c2ccc(O)cc2)C2C(=O)N(c3ccccc3)C(=O)C21 (stereo unspecified)	-1	-10	-23	1	-2	-2
Cc1ccc(-c2nc3ccccc3[nH]2)cc1NC(=O)c1sc2cc(Cl)ccc2c1Cl	3	60*	5	0	-5	.
Cc1cc(Br)ccc1OCCOCCN1CCCC1	.	41	22	-1	-26	-2
CCC(C(=O)NC(CC(=O)O)c1ccc(Cl)cc1)c1ccccc1 (stereo unspecified)	-5	-5	-2	0	7	.
O=C(N=Nc1c(O)[nH]c2ccc(Br)cc12)c1ccco1	.	.	.	.	.	11
N#Cc1cc([N+](=O)[O-])ccc1Oc1cccc(/C=N/NC(=O)c2cccc(Cl)c2)c1	5	68*	36	-1	6	2
COc1ccc(NS(=O)(=O)c2cc(C(=O)N(C)CCc3ccccn3)ccc2Cl)cc1	.	.	.	.	.	-34
COC(=O)C1=C(C)N(Cc2ccccc2)C(=NCc2ccccc2)N[C@H]1c1cccc(F)c1	26	18	28	0	14	92*
O=C1c2ccccc2C(=O)c2c1ccc(O)c2O	.	.	.	.	.	2
